Activity calls are given as the source filed them.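 The calls were made as follows, unless noted: active = viability at or below 30% in both replicate assays; inconclusive = viability at or below 30% in just one of the two assays; inactive = the rest.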

Test [1] is described as follows: Her2 expression decrease, cell viability multiplex – SKBR3 breast tumor cells, AlphaScreen, ATP viability, primary screen (AID 461;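 active = Her2 level under about 52% in both replicate screens, with viability over 70% of control, limit read from the data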;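 as to Her2 level: lower value means less Her2 protein in the cells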;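 as to viability: percent of carrier control wells set as 100% viability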). As to conditions: SKBR3 Her2 protein level, 18-24 h, measured here: SKBR3 viability, ATP luminescence, at 10 µM. (In Alpha technology, singlet oxygen from a donor bead excites a nearby acceptor bead.)
In test [2] the target is Receptor tyrosine-protein kinase erbB-2 (Homo sapiens) (UniProt P04626). Described as above. As to conditions: 18-24 h, at 10 µM, stronger effect = lower value.
Chain of Receptor tyrosine-protein kinase erbB-2 (Homo sapiens) (P04626 whole entry, looked up): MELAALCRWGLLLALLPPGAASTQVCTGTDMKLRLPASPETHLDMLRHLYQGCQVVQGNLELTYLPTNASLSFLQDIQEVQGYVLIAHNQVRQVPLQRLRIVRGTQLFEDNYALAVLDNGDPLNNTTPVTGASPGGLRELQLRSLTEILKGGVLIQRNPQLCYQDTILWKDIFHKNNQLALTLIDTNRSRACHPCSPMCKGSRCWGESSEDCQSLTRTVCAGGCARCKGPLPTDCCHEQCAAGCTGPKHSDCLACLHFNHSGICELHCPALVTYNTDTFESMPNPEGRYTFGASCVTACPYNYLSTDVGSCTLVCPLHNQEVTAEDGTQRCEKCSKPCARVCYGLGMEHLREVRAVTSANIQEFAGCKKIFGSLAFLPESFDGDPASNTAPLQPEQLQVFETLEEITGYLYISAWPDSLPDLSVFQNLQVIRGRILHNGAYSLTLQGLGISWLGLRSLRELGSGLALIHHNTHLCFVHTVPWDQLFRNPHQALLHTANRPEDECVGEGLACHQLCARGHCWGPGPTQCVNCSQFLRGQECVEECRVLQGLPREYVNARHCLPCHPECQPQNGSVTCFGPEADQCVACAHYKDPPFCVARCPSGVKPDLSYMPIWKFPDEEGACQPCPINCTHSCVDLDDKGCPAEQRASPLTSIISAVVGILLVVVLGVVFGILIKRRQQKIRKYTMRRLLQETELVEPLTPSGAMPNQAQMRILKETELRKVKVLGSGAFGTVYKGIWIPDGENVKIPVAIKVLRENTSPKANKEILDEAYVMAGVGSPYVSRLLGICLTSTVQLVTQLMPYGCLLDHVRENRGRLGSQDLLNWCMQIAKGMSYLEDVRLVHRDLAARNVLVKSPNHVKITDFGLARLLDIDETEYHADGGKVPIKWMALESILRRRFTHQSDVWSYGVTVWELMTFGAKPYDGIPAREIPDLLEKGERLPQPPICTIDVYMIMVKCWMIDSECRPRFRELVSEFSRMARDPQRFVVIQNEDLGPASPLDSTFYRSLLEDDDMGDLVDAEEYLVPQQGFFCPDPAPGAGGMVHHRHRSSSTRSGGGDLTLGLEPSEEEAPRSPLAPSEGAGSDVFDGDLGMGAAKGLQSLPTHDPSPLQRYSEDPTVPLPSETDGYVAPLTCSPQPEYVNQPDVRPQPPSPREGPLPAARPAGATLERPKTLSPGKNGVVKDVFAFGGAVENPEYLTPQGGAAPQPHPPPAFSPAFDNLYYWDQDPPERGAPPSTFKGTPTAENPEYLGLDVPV
The nature of test [3]: reduced viability of SK-BR-3 breast cancer cells – cell-based, 24 h, human, pilot screen (AID 572;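 active = viability at or below 10% of carrier control in both of two separate runs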;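 also: compound exposure lasted between 18 and 24 h rather than exactly 24 h; 100% = carrier-treated control wells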). To be noted: SK-BR-3 viability, CellTiter-Glo luminescence, at 10 µM, stronger effect = lower value. Background: ATP-based viability assays read luminescence as a measure of living cells.
Test [4] is described as follows: HUVEC growth inhibition – cell-based, human, primary screen (AID 575).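 Also: 100% = median of untreated cell wells with 0.1% DMSO on each plate.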 As to conditions: HUVEC proliferation, CellTiter-Glo luminescence, 72 h; at 10 µM; stronger effect = lower value. In short, it runs like this: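 Material: primary human umbilical vein endothelial cells / Schedule: 72 h exposure, 37 °C, 5% CO2, 30 min RT equilibration / Signal: ATP-based CellTiter-Glo luminescent read / Read-out basis: percent of median DMSO-control luminescence / Control set: 32 DMSO-only cell-control wells (high), 32 MePR drug-control wells (low) per plate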

Test [5] in a line: H69AR cell proliferation blockers – human, duplicate replicates, primary screen (AID 580;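 active = viability at or under a set limit in both replicates, limit being median viability minus 3 SD, cut at about 48% in these data, passing the limit was not always enough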;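 also: 100% = mean luminescence of untreated wells and 0% = no signal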). As to conditions: H69AR lung tumor cells viability, ATP luminescence, 72 h; at 10 µM; stronger effect = lower value.
A short description of test [6]: MRP1 drug-resistance reversers in H69AR cells – cell-based, doxorubicin co-treatment, pilot screen (AID 601;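 active = viability loss from added drug above about 55%, and viability with drug at most 40%, in both replicates, limit read from the data, passing the limit was not always enough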). To be noted: CellTiter-Glo, 72 h, at 10 µM; for differential viability (reversal): stronger effect = higher value.
Test [7] can be described thus: yeast transport mutant growth inhibition pilot in 384-well plates, post-Golgi transport modulator project (AID 636; in the data active = inhibition above about 31%). To be noted: absorbance 615 nm, about 18 h, stronger effect = higher value.
A short description of test [8]: growth suppression of yeast trafficking mutant, preliminary HTS, modulators of trafficking downstream of Golgi apparatus project, 1536-format plate, OD 615 nm (AID 637; in the data active = inhibition above about 30%). As to conditions: yeast transport mutant growth, absorbance 615 nm, 18 h; stronger effect = higher value.
[9] abbreviates: H69AR cells + 2 uM doxorubicin, measured here: viability with 2 uM doxorubicin, stronger effect = lower value.
[10] abbreviates: H69AR cells, compound alone cytotoxicity.

In the case of `COc1ccc(NC(=O)C(C)NS(=O)(=O)c2ccc(NC(C)=O)cc2)cc1Cl` (stereo not given), the viability (usually a read-out of living cells in per cent, often relative to untreated cells) was 124% in test [1]; 124% (inactive) in test [3]; 103% (inactive) in test [4]; 95% (inactive) in test [5]; 87.4% in test [6] (setting [9]); 95% in test [6] (setting [10]). The Her2 level in test [2] is 97% (inactive). Moreover, the differential viability (reversal) in test [6] (H69AR cells + 2 uM doxorubicin) is 7.65% (inactive). Besides, the results for the inhibition in test [7] and in test [8] were -6% (inactive) and -1.75% (inactive), respectively.

Regarding `COc1ccc(/C(O)=C2/C(=O)C(=O)N(CC3CCCO3)C2c2cccc(OC)c2)cc1` (stereo not given), the viability in test [1] is 106%; in test [3], 106% (inactive); in test [4], 81.9% (inactive); in test [5], 94.2% (inactive); in test [6] (setting [9]), 86.5%; in test [6] (setting [10]), 94.2%. In test [2], the Her2 level was 87.5% (inactive). Moreover, in test [6] (H69AR cells + 2 uM doxorubicin), the differential viability (reversal) was 7.73% (inactive). Moreover, the inhibition (commonly the change of the read-out against control, counted positive when it falls) is -4.93% (inactive) in test [7] and 2.3% (inactive) in test [8].

With `CCNc1nc(OC)nc(Oc2ccc(=O)n(-c3ccccc3)n2)n1`, the viability in test [1] was 96%; in test [3], 96% (inactive); in test [4] it was 106% (inactive); in test [5], 96.4% (inactive); in test [6] (setting [9]) it was 85.8%; in test [6] (setting [10]) it was 96.4%. In addition, the Her2 level in test [2] was 86.5% (inactive). Besides, in test [6] (H69AR cells + 2 uM doxorubicin), the differential viability (reversal) is 10.6% (inactive). In addition, the figures for the inhibition in test [7] and in test [8] were -8.51% (inactive) and 2% (inactive), respectively.

`Nc1ccc(-c2ccc(N)cc2C(F)(F)F)c(C(F)(F)F)c1`: the viability was 94% in test [1]; 94% (inactive) in test [3]; 75.1% (inactive) in test [4]; 68.6% (inactive) in test [5]; 82.3% in test [6] (setting [9]); 68.6% in test [6] (setting [10]). In addition, in test [2], the Her2 level was 80% (inactive). Moreover, the differential viability (reversal) in test [6] (H69AR cells + 2 uM doxorubicin) was -13.7% (inactive). Also, the inhibition in test [7] was -0.65% (inactive); in test [8], -0.66% (inactive).

As for `CCS(=O)(=O)N1CCCC(c2nc(-c3cccc(OC)c3)no2)C1` (stereo not given), the viability was 100% in test [1]; 100% (inactive) in test [3]; 96.7% (inactive) in test [4]; 92.7% (inactive) in test [5]; 92.2% in test [6] (setting [9]); 92.7% in test [6] (setting [10]). Besides, in test [2], the Her2 level was 110% (inactive). For the same molecule, the differential viability (reversal) in test [6] (H69AR cells + 2 uM doxorubicin) was 0.525% (inactive). The inhibition is -3.84% (inactive) in test [7] and -2.7% (inactive) in test [8].

For `COc1cc(-c2nnc(SCc3c(F)cccc3Cl)o2)cc(OC)c1OC`, the viability in test [1] is 70.5%; in test [3], 70.5% (inactive); in test [4] it was 68.5% (inactive); in test [5] it was 85.2% (inactive); in test [6] (setting [9]), 81.3%; in test [6] (setting [10]), 85.2%. In addition, in test [2], the Her2 level was 103% (inactive). The differential viability (reversal) in test [6] (H69AR cells + 2 uM doxorubicin) is 3.85% (inactive). Further, the results for the inhibition in test [7] and in test [8] were -4.19% (inactive) and -4.1% (inactive), respectively.

Take `CC(NC(=O)c1ccc(F)cc1)C(c1cccs1)N1CCN(C)CC1` (stereo not given): the viability in test [1] is 90.5%; in test [3], 90.5% (inactive); in test [4] it was 98% (inactive); in test [5] it was 91.9% (inactive); in test [6] (setting [9]), 91.7%; in test [6] (setting [10]), 91.9%. Also, the Her2 level in test [2] was 86.5% (inactive). For the same molecule, in test [6] (H69AR cells + 2 uM doxorubicin), the differential viability (reversal) is 0.16% (inactive). Besides, the figures for the inhibition in test [7] and in test [8] were -6% (inactive) and 3.44% (inactive), respectively.

Take `CCN(c1ccc(OC)cc1)S(=O)(=O)c1ccc2c(c1)CCN2C(=O)CCC(=O)O`: the viability is 115% in test [1]; 115% (inactive) in test [3]; 88.9% (inactive) in test [4]; 92.4% (inactive) in test [5]; 90% in test [6] (setting [9]); 92.4% in test [6] (setting [10]). In test [2], the Her2 level was 97.5% (inactive). Further, in test [6] (H69AR cells + 2 uM doxorubicin), the differential viability (reversal) is 2.4% (inactive). The inhibition in test [7] is -3.55% (inactive); in test [8], -2.06% (inactive).

As to `CCOCC(=O)Nc1ccc(S(=O)(=O)N2CCOCC2)cc1`, the viability in test [1] was 95%; in test [3] it was 95% (inactive); in test [4] it was 92.3% (inactive); in test [5], 82.5% (inactive); in test [6] (setting [9]), 76.1%; in test [6] (setting [10]) it was 82.5%. Moreover, the Her2 level in test [2] is 85% (inactive). Also, the differential viability (reversal) in test [6] (H69AR cells + 2 uM doxorubicin) is 6.46% (inactive). Further, the results for the inhibition in test [7] and in test [8] were -4.67% (inactive) and -2.7% (inactive), respectively.

For the molecule `O=c1c2nnn(Cc3ccc(Cl)cc3)c2ncn1Cc1ccc(F)cc1`, the viability in test [1] is 124%; in test [3], 124% (inactive); in test [4], 65.6% (inactive); in test [5], 94.6% (inactive); in test [6] (setting [9]), 87.1%; in test [6] (setting [10]), 94.6%. Moreover, the Her2 level in test [2] was 89.5% (inactive). Also, in test [6] (H69AR cells + 2 uM doxorubicin), the differential viability (reversal) was 7.53% (inactive). The inhibition in test [7] was -9.86% (inactive); in test [8] it was 1.75% (inactive).

On to `COc1cccc(OCc2nc3c4cnn(-c5ccccc5)c4ncn3n2)c1`, for which the viability in test [1] is 97.5%; in test [3], 97.5% (inactive); in test [4] it was 80.1% (inactive); in test [5], 67.8% (inactive); in test [6] (setting [9]) it was 88.3%; in test [6] (setting [10]), 67.8%. For the same molecule, the Her2 level in test [2] is 99.5% (inactive). For the same molecule, the differential viability (reversal) in test [6] (H69AR cells + 2 uM doxorubicin) is -20.5% (inactive). In addition, the inhibition in test [7] is -2.24% (inactive); in test [8], 3.44% (inactive).

On to `CCn1ncc(Cl)c1C(=O)Nc1ccncc1`, for which the viability in test [1] is 114%; in test [3], 114% (inactive); in test [4], 97.5% (inactive); in test [5], 98.6% (inactive); in test [6] (setting [9]), 83.7%; in test [6] (setting [10]), 98.6%. In addition, in test [2], the Her2 level is 94.5% (inactive). In test [6] (H69AR cells + 2 uM doxorubicin), the differential viability (reversal) is 14.8% (inactive). Also, the results for the inhibition in test [7] and in test [8] were -4.4% (inactive) and -1.97% (inactive), respectively.

Consider `CCN(C1CCCCC1)S(=O)(=O)c1ccc(OC)c(C)c1`, for which the viability is 99% in test [1]; 99% (inactive) in test [3]; 91.5% (inactive) in test [4]; 93.1% (inactive) in test [5]; 77.4% in test [6] (setting [9]); 93.1% in test [6] (setting [10]). In test [2], the Her2 level was 108% (inactive). For the same molecule, the differential viability (reversal) in test [6] (H69AR cells + 2 uM doxorubicin) is 15.7% (inactive). The inhibition is -7.92% (inactive) in test [7] and -13% (inactive) in test [8].

On to `CCC(C)(C)NC(=O)C(c1ccco1)N(C(=O)Cn1nnc2ccccc21)c1ccc2c(c1)OCO2` (stereo not given), for which the viability is 92.5% in test [1]; 92.5% (inactive) in test [3]; 78.1% (inactive) in test [4]; 105% (inactive) in test [5]; 85.9% in test [6] (setting [9]); 105% in test [6] (setting [10]). For the same molecule, the Her2 level in test [2] was 85% (inactive). Further, the differential viability (reversal) in test [6] (H69AR cells + 2 uM doxorubicin) is 18.9% (inactive). For the same molecule, the inhibition is -0.53% (inactive) in test [7] and -1.13% (inactive) in test [8].

As for `Cc1cc(C)n2nc3nc(N4CCCCC4)nc(-c4ccco4)c3c2n1`, the viability in test [1] was 81.5%; in test [3], 81.5% (inactive); in test [4] it was 79.5% (inactive); in test [5], 80.2% (inactive); in test [6] (setting [9]), 82.8%; in test [6] (setting [10]) it was 80.2%. For the same molecule, in test [2], the Her2 level was 81% (inactive). Moreover, the differential viability (reversal) in test [6] (H69AR cells + 2 uM doxorubicin) was -2.63% (inactive). For the same molecule, the inhibition in test [7] is -4.53% (inactive); in test [8], -5.16% (inactive).

As to `Cc1cnc(C(=O)Nc2ccc(-n3cnnn3)cc2)cn1`, the viability was 100% in test [1]; 100% (inactive) in test [3]; 101% (inactive) in test [4]; 105% (inactive) in test [5]; 88.9% in test [6] (setting [9]); 105% in test [6] (setting [10]). For the same molecule, in test [2], the Her2 level is 98.5% (inactive). In test [6] (H69AR cells + 2 uM doxorubicin), the differential viability (reversal) was 16.4% (inactive). For the same molecule, the inhibition was -4.93% (inactive) in test [7] and -4.68% (inactive) in test [8].
